Measured values of several laboratories.
Target: Serine/threonine-protein kinase PLK2 (PLK2, Homo sapiens, UniProt Q9NYY3)

SMILES	test	conditions	endpoint	value
CCN(CC)CCNC(=O)c1c(C)[nH]c(/C=C2\C(=O)Nc3ccc(F)cc32)c1C	enzyme activity, inhibitor	10 µM	inhibition	6%
Cc1sc(C(=O)NC2COC2)cc1-n1cc(NC(=O)Nc2c(F)cccc2Cl)cn1	enzyme activity, inhibitor	10 µM	remaining activity	95.2%
O=C1Nc2ccc(Cl)cc2C1=Cc1cc(Cl)c(O)c(Cl)c1	cell-free assay	0.5 µM	remaining signal	95.4%
COc1cc(-c2cn(C3CCc4ccccc4N(CC(F)(F)F)C3=O)nn2)ccc1-n1ccc(C)n1 (stereo not drawn)	cell-free assay, competition with immobilised ligand	1 µM	remaining binding	100%
CN(C)c1nccc(-c2cnc3ncccn23)n1	binding	1 µM	remaining binding	66%
CNC(=O)c1cc(Oc2ccc(NC(=O)Nc3ccc(Cl)c(C(F)(F)F)c3)cc2)ccn1	enzyme activity, inhibitor	0.3 µM	inhibition	-1%
O=C(O)[C@H]1[C@H](Cn2nnc3ccccc3c2=O)CC[C@@H]1C(=O)c1ccc(OCCC2CCOCC2)cc1	cell-free assay, competition with immobilised ligand	1 µM	remaining binding	100%
Cc1ccc(Nc2nccc(N(C)c3ccc4c(C)n(C)nc4c3)n2)cc1S(N)(=O)=O	enzyme activity, inhibitor	0.3 µM	inhibition	-15%
CCOc1cc(-c2nncn2C)ccc1Nc1ncc2cc(C)nc(NCC(C)(C)C)c2n1	enzyme activity, inhibitor, FRET	1 µM	inhibition	< 15%
N#CCCc1ccc2c(c1)-c1[nH]c3ccc([N+](=O)[O-])cc3c1CC(=O)N2	cell-free assay	0.5 µM	remaining signal	99%
Cc1cc(NC(=O)c2cccc3cc(-c4cccc5[nH]nc(N)c45)ccc23)ccc1F	enzyme activity, inhibitor	0.1 µM	activity vs control	91%
Nc1ncnc2occ(-c3ccc(NC(=O)Nc4cc(C(F)(F)F)ccc4F)cc3)c12	cell-free assay, inhibitor	20 µM	remaining signal	0.1%
CC(C)(C)c1nc(-c2cccc(NS(=O)(=O)c3c(F)cccc3F)c2F)c(-c2ccnc(N)n2)s1	enzyme activity, inhibitor, radiometric	1 µM	remaining activity	94%
CO[C@@H](C)c1c(Nc2ccc([C@@H](N(C)C(=O)C3CCS(=O)(=O)CC3)C(F)(F)F)cc2)cnc2cc(Cl)nn12	cell-free assay, competition with immobilised ligand	1 µM	remaining binding	100%
Cc1ccc(C(=O)Nc2ccc(CN3CCN(C)CC3)c(C(F)(F)F)c2)cc1C#Cc1cnc2cccnn12	enzyme activity, inhibitor	23.5 nM	remaining activity	94%
COc1cccc(CNC(=O)c2nc3scc(COCc4ccc(C(=O)O)cc4)c3c(=O)[nH]2)c1	cell-free assay, competition with immobilised ligand	1 µM	remaining binding	56.7%
Cc1cnc(NC2CCOCC2)nc1-n1cnc(C(=O)NC(CN)c2cc(F)cc(Cl)c2)c1 (stereo not drawn)	enzyme activity, inhibitor, radiometric	1 µM	remaining activity	69%
COc1cc(Cl)c(C(=O)N[C@@H](CN[C@H]2CC[C@@H](N)CC2)Cc2ccc(C#N)cc2)cc1-c1ccc(CN[C@H](C)c2ccc(C)cc2)o1	enzyme activity, inhibitor	1 µM	remaining activity	96%
C[C@H](c1ccnc(Nc2nc3ccc(-c4cc(N(C)C)ncn4)cc3[nH]2)c1)N1CCN(C(=O)CC(F)(F)F)CC1	cell-free assay, competition with immobilised ligand	0.1 µM	remaining binding	100%
C[S+]([O-])c1ccc(-c2nc(-c3ccncc3)c(-c3ccc(F)cc3)[nH]2)cc1 (stereo not drawn)	cell-free assay	0.5 µM	remaining signal	95.6%
CC(=O)C1=C(C)N(c2cccc(C(F)(F)F)c2)C(=O)N[C@@H]1c1ccc(C#N)nc1	cell-free assay, competition with immobilised ligand	1 µM	remaining binding	97.8%
CN1CC(Oc2cnc(C#N)cc2-c2ccn3nc(NC(=O)C4CC4)cc3c2)C1	enzyme activity, inhibitor	1 µM	inhibition	1%
CCCCN(CCCC)C(=O)CN1C[C@H](c2cc(OC)c3c(c2)OCO3)[C@@H](C(=O)O)[C@@H]1CC(C)(C)CCC	cell-free assay, competition with immobilised ligand	1 µM	remaining binding	67.1%
COc1cc2ncnc(Nc3ccc(Oc4ccccc4)c(C)c3C)c2cc1OC	enzyme activity, inhibitor	1 µM	inhibition	1%
